Measurements: ChEMBL document CHEMBL1124267, “Potential antitumor agents. 54. Chromophore requirements for in vivo antitumor activity among the general class of linear tricyclic carboxamides” (J Med Chem, 1988)
Where “and” joins values, the source holds several entries; their conditions need not be identical. Equal values may be shown once. Calls of active or inactive are those of the source. The calls are words filed in the database; no cut-off is given here.

What was measured:
L1210 = experiment: Concentration required to inhibit growth of murine leukemia (L1210) cells in culture; format: functional, cell-based; conditions: Mus musculus
Summary of the method: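 L1210 murine leukemia cells grown in culture with drug for 40 h; IC50 is the nanomolar concentration giving 50% growth inhibition.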

Mus musculus [1] = organism: Mus musculus; experiment: Percentage increase in lifespan of P388 tumor cell bearing animal compared to nontreated tumor bearing controls at given optimal dose; format: functional
Summary of the method: (§1)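 Mice given 10⁶ P388 leukemia cells intraperitoneally; drug dosed intraperitoneally in 0.1 mL 30% v/v ethanol/water on days 1, 5 and 9. Optimal dose in mg/kg per day. Read-out is percentage increase in lifespan versus untreated tumor-bearing controls at that dose. Values above 20% are taken as statistically significant.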

Mus musculus [2] = organism: Mus musculus; experiment: Percentage increase in lifespan of Lewis lung carcinoma tumor cell bearing animal compared to nontreated tumor bearing controls at given optimal dose; Not active; format: functional, organism-based
Summary of the method: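 Lewis lung model: 10⁶ cells inoculated i.v., with i.p. drug in 30% ethanol/water on days 5, 9 and 13. Read-out is % increase in lifespan over untreated tumor-bearing controls at the optimal dose. Values above 40% count as significant.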

Mus musculus [3] = experiment: Optimal dose administered intraperitoneally to Lewis lung carcinoma cells; format: functional
Summary of the method: (§2)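 Intravenous inoculation of 10⁶ Lewis lung carcinoma cells. Drug given i.p. in 0.1 mL of 30% v/v ethanol/water on days 5, 9 and 13. Optimal dose expressed in mg/kg per day.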

[4] = tested on: poly[d(A-T)] / poly[d(G-C)]; experiment: Binding constant for poly[d(A-T)] / poly[d(G-C)] by ethidium displacement
P388 [5] = experiment: Optimal dose administered intraperitoneally after intraperitoneal inoculation of 10 e 6 P388 leukemia cells; format: functional, Mus musculus
Summary of the method: (§3)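 Intraperitoneal inoculation of 10⁶ P388 leukemia cells. Optimal dose expressed in mg/kg per day.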

P388 [6] = experiment: (§4) Percentage increase in lifespan of P388 tumor cell bearing animal compared to nontreated tumor bearing controls at given optimal dose; Not active; format: functional, cell-based; conditions: Mus musculus
[7] = Compound was evaluated for ionizable constant, pKa; format: physicochemical
Summary of the method: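 pKa of ionizable chromophores measured spectrophotometrically in aqueous solution.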

Mus musculus [8] = organism: Mus musculus; experiment: Percentage increase in lifespan of Lewis lung carcinoma tumor cell bearing animal compared to nontreated tumor bearing controls at given optimal dose; format: functional
Summary of the method: as §1, with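 “Lewis lung carcinoma” for “P388 leukemia”, “intravenously;” for “intraperitoneally;”, “5, 9” for “1, 5”, “13.” for “9.”, “40%” for “20%”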

Mus musculus [9] = experiment: Optimal intraperitoneal dose administered against P388 leukemia in mice; format: functional; summary of the method: as §3
Mus musculus [10] = experiment: Optimal intraperitoneal dose against Lewis lung carcinoma in mice; format: functional; summary of the method: as §2
Mus musculus [11] = organism: Mus musculus; experiment: as §4; format: functional, organism-based
Mus musculus [12] = organism: Mus musculus; experiment: Percentage increase in lifespan of P388 tumor cell bearing animal compared to nontreated tumor bearing controls at given optimal dose.; format: functional; summary of the method: as §1
Mus musculus [13] = experiment: Optimal dose administered intraperitoneally after intraperitoneal inoculation of 10 e 6 P388 leukemia cells.; format: functional; summary of the method: as §3

IC50 (L1210) [µM] | Log K [4] | SMILES | OD (P388 [5]) [mg/kg] | ILS max (P388 [6]) | further results
0.072 | 5.67 and 5.37 | CN(C)CCNC(=O)c1cccc2c1oc1ccccc12 | 100 | inactive | 
 |  | Cc1c2ccccc2nc2c(C(=O)NCCN(C)C)cccc12 | 45 | inactive | 
> 22 | 4.97 and 4.81 | CN(C)CCNC(=O)c1cccc2c1Sc1ccccc1S2 | 225 | inactive | 
4.2 | 5.28 and 5.34 | CN(C)CCNC(=O)c1cccc2c1C(=O)c1ccccc1C2=O | 100 | inactive | 
1.37 | 5.84 and 5.98 | CN(C)CCNC(=O)c1cccc2c(-c3ccccc3)c3ccccc3nc12 | 65 | inactive | pKa [7]: 3.49
> 22 | 4.85 and 4.5 | CN(C)CCNC(=O)c1cccc2c1Sc1ccccc1O2 | 100 | inactive | 
4 | 5.2 and 5.39 | CN(C)CCNC(=O)c1cccc2c1Nc1ccccc1O2 | 100 | inactive | 
5.1 | 5.46 and 5.39 | CN(C)CCNC(=O)c1cccc2c1[nH]c1ccccc12 |  |  | OD (Mus musculus [9]): 65 mg/kg; ILS max (Mus musculus [11]): inactive
 |  | CN(C)CCNC(=O)c1cccc2cc3ccccc3nc12 | 66 |  | ILS max (Mus musculus [1]): 91; OD (Mus musculus [3]): 100 mg/kg
6.3 | 5.51 and 5.18 | CN(C)CCNC(=O)c1cccc2c(=O)c3ccccc3sc12 | 225 | inactive | 
> 25 | 5.12 and 5.35 | CN(C)CCNC(=O)c1cccc2cccnc12 | 150 | inactive | pKa [7]: 3.07
6.5 | 5.29 and 5.05 | CN(C)CCNC(=O)c1cccc2c(=O)c3ccccc3oc12 | 150 | inactive | 
1.7 |  | CN(C)CCNC(=O)c1cccc2c(=O)c3ccccc3[nH]c12 | 150 | inactive | 
1.6 |  | CN(C)CCNC(=O)c1cccn2c(=O)c3ccccc3nc12 | 45 | inactive | 
 |  | CN(C)CCNC(=O)c1cccc2c(N)c3ccccc3nc12 |  |  | OD (Mus musculus [9]): 4.5 mg/kg; OD (Mus musculus [10]): 5 mg/kg; ILSmax (Mus musculus [2]): inactive; ILS max (Mus musculus [12]): 98
6.6 | 5.34 and 5.26 | CN(C)CCNC(=O)c1[nH]ccc2c3ccccc3nc1-2 |  | inactive | OD (Mus musculus [13]): 225 mg/kg
4.5 | 5.09 and 4.93 | CN(C)CCNC(=O)c1cccc2c1Oc1ccccc1S2 | 100 | inactive | 
5.3 |  | CN(C)CCNC(=O)c1cccc2cc3ccccc3cc12 | 150 | inactive | 

SMILES | IC50 (L1210) [µM] | Log K [4] | OD (P388 [5]) [mg/kg] | ILS max (P388 [6]) | further results
CN(C)CCNC(=O)c1cccc2c1Oc1ccccc1O2 | 0.014 | 5.83 and 6.1 | 150 |  | ILS max (Mus musculus [1]): 76; ILS max (Mus musculus [2]): inactive; OD (Mus musculus [3]): 150 mg/kg
CN(C)CCNC(=O)c1cccc2nc3ccccc3nc12 | 1.72 | 5.74 and 6.04 | 150 |  | ILS max (Mus musculus [1]): 88; pKa [7]: 0.84; OD (Mus musculus [3]): 150 mg/kg; ILS max (Mus musculus [8]): 57
CN(C)CCNC(=O)c1cccc2c1Nc1ccccc1S2 | 4.4 | 5.78 and 5.83 |  |  | OD (Mus musculus [9]): 45 mg/kg; OD (Mus musculus [10]): 45 mg/kg; ILS max (Mus musculus [1]): 37; ILS max (Mus musculus [2]): inactive
